Measurements as given in ChEMBL document CHEMBL1944570, “Discovery of 4''-ether linked azithromycin-quinolone hybrid series: influence of the central linker on the antibacterial activity” (ACS Med Chem Lett, 2011).
≈ marks a conversion by molar mass, not a printed value.

What was measured:
Assay type in all cases: functional
Moraxella catarrhalis = experiment: Antibacterial activity against Moraxella catarrhalis by agar microdilution method
In short: (§1)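 Agar microdilution MIC per NCCLS standards against strains from the Pliva Research Institute culture collection; values in µg/mL. Panel included erythromycin-susceptible strains and strains with inducible or constitutive MLS resistance.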

Staphylococcus aureus [1] = experiment: Antibacterial activity against erythromycin-susceptible Staphylococcus aureus by agar microdilution method; in short: as §1
Staphylococcus aureus [2] = experiment: Antibacterial activity against ciprofloxacin-resistant Staphylococcus aureus by agar microdilution method
In short: (§2)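 MIC by agar microdilution following NCCLS standards; strains drawn from the PLIVA Research Institute culture collection. MIC reported in μg/mL.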

Streptococcus pneumoniae [3] = experiment: Antibacterial activity against constitutive MLS resistant Streptococcus pneumoniae by agar microdilution method; in short: as §2
Haemophilus influenzae = experiment: Antibacterial activity against Haemophilus influenzae B0529 by agar microdilution method; in short: as §1
Streptococcus pyogenes [4] = experiment: Antibacterial activity against efflux mediated macrolide resistant Streptococcus pyogenes by agar microdilution method; in short: as §2
Streptococcus pyogenes [5] = experiment: Antibacterial activity against constitutive MLS resistant Streptococcus pyogenes by agar microdilution method; in short: as §2
Streptococcus pneumoniae [6] = experiment: Antibacterial activity against erythromycin-susceptible Streptococcus pneumoniae by agar microdilution method; in short: as §2
Staphylococcus aureus [7] = experiment: Antibacterial activity against efflux mediated macrolide resistant Staphylococcus aureus by agar microdilution method; in short: as §2
Staphylococcus aureus [8] = experiment: Antibacterial activity against Staphylococcus aureus with inducible resistance to MLS by agar microdilution method; in short: as §2
Streptococcus pyogenes [9] = experiment: Antibacterial activity against erythromycin-susceptible Streptococcus pyogenes by agar microdilution method; in short: as §2
Streptococcus pyogenes [10] = experiment: Antibacterial activity against Streptococcus pyogenes with inducible resistance to MLS by agar microdilution method; in short: as §2
Staphylococcus aureus [11] = experiment: Antibacterial activity against constitutive MLS resistant Staphylococcus aureus by agar microdilution method; in short: as §2
Streptococcus pneumoniae [12] = experiment: Antibacterial activity against efflux mediated macrolide resistant Streptococcus pneumoniae by agar microdilution method; in short: as §2

SMILES	MIC (Moraxella catarrhalis) [µg/mL]	MIC (Staphylococcus aureus [1]) [µg/mL]	MIC (Staphylococcus aureus [2]) [µg/mL]	MIC (Streptococcus pneumoniae [3]) [µg/mL]	MIC (Haemophilus influenzae) [µg/mL]	MIC (Streptococcus pyogenes [4]) [µg/mL]	MIC (Streptococcus pyogenes [5]) [µg/mL]	MIC (Streptococcus pneumoniae [6]) [µg/mL]	MIC (Staphylococcus aureus [7]) [µg/mL]	MIC (Staphylococcus aureus [8]) [µg/mL]	MIC (Streptococcus pyogenes [9]) [µg/mL]	MIC (Streptococcus pyogenes [10]) [µg/mL]	MIC (Staphylococcus aureus [11]) [µg/mL]	MIC (Streptococcus pneumoniae [12]) [µg/mL]
CCOC(=O)c1cn(CC)c2ccc(N3CCN(CCO[C@H]4[C@H](C)O[C@@H](O[C@H]5[C@H](C)[C@@H](O[C@@H]6O[C@H](C)C[C@H](N(C)C)[C@H]6O)[C@](C)(O)C[C@@H](C)CN(C)[C@H](C)[C@H]6OC(=O)O[C@]6(C)[C@@H](CC)OC(=O)[C@@H]5C)C[C@@]4(C)OC)CC3)cc2c1=O	0.25 (≈ 0.221 µM)	0.5 (≈ 0.442 µM)	≥ 64	64 (≈ 56.6 µM)	1 (≈ 0.885 µM)	16 (≈ 14.2 µM)	64 (≈ 56.6 µM)	≤ 0.125	8 (≈ 7.08 µM)	64 (≈ 56.6 µM)	≤ 0.125	1 (≈ 0.885 µM)	> 64	
CC[C@H]1OC(=O)[C@H](C)[C@@H](O[C@H]2C[C@@](C)(OC)[C@@H](OCCN3CCN(c4ccc5c(c4)c(=O)c(C(=O)O)cn5CC)CC3)[C@H](C)O2)[C@H](C)[C@@H](O[C@@H]2O[C@H](C)C[C@H](N(C)C)[C@H]2O)[C@](C)(O)C[C@@H](C)CN(C)[C@H](C)[C@H]2OC(=O)O[C@@]21C	4 (≈ 3.63 µM)	1 (≈ 0.907 µM)	≥ 64	32 (≈ 29 µM)	2 (≈ 1.81 µM)	4 (≈ 3.63 µM)	32 (≈ 29 µM)	≤ 0.125	2 (≈ 1.81 µM)	16 (≈ 14.5 µM)	0.25 (≈ 0.227 µM)	4 (≈ 3.63 µM)	32 (≈ 29 µM)	
CC[C@H]1OC(=O)[C@H](C)[C@@H](O[C@H]2C[C@@](C)(OC)[C@@H](OCCNCCNc3cc4c(=O)c(C(=O)O)cn(C5CC5)c4cc3Cl)[C@H](C)O2)[C@H](C)[C@@H](O[C@@H]2O[C@H](C)C[C@H](N(C)C)[C@H]2O)[C@](C)(O)C[C@@H](C)CN(C)[C@H](C)[C@H]2OC(=O)O[C@@]21C	0.25 (≈ 0.223 µM)	2 (≈ 1.78 µM)	≥ 64	64 (≈ 57 µM)	2 (≈ 1.78 µM)	0.5 (≈ 0.445 µM)	2 (≈ 1.78 µM)	≤ 0.125	4 (≈ 3.56 µM)	64 (≈ 57 µM)	≤ 0.125	0.5 (≈ 0.445 µM)	> 64	
CC[C@H]1OC(=O)[C@H](C)[C@@H](O[C@H]2C[C@@](C)(OC)[C@@H](OCCNCCOCCNc3cc4c(cc3F)c(=O)c(C(=O)O)cn4C3CC3)[C@H](C)O2)[C@H](C)[C@@H](O[C@@H]2O[C@H](C)C[C@H](N(C)C)[C@H]2O)[C@](C)(O)C[C@@H](C)CN(C)[C@H](C)[C@H]2OC(=O)O[C@@]21C	0.5 (≈ 0.435 µM)	8 (≈ 6.95 µM)	≥ 64	16 (≈ 13.9 µM)	4 (≈ 3.48 µM)	4 (≈ 3.48 µM)	32 (≈ 27.8 µM)	≤ 0.125	64 (≈ 55.6 µM)	64 (≈ 55.6 µM)	≤ 0.125	1 (≈ 0.869 µM)	> 64	
CC[C@H]1OC(=O)[C@H](C)[C@@H](O[C@H]2C[C@@](C)(OC)[C@@H](OCCNCCOCCOCCNc3cc4c(=O)c(C(=O)O)cn(C5CC5)c4cc3Cl)[C@H](C)O2)[C@H](C)[C@@H](O[C@@H]2O[C@H](C)C[C@H](N(C)C)[C@H]2O)[C@](C)(O)C[C@@H](C)CN(C)[C@H](C)[C@H]2OC(=O)O[C@@]21C	0.5 (≈ 0.413 µM)	2 (≈ 1.65 µM)	≥ 64	64 (≈ 52.9 µM)	1 (≈ 0.826 µM)	0.5 (≈ 0.413 µM)	1 (≈ 0.826 µM)	≤ 0.125	2 (≈ 1.65 µM)	64 (≈ 52.9 µM)	≤ 0.125		32 (≈ 26.4 µM)	
CC[C@H]1OC(=O)[C@H](C)[C@@H](O[C@H]2C[C@@](C)(OC)[C@@H](OCCN3CCN(c4ccc5c(c4)c(=O)c(C(=O)O)cn5CC)CC3)[C@H](C)O2)[C@H](C)[C@@H](O[C@@H]2O[C@H](C)C[C@H](N(C)C)[C@H]2O)[C@](C)(O)C[C@@H](C)CN(C)[C@H](C)[C@@H](O)[C@]1(C)O	4 (≈ 3.72 µM)	2 (≈ 1.86 µM)	≥ 64	64 (≈ 59.5 µM)	8 (≈ 7.43 µM)	0.5 (≈ 0.465 µM)	64 (≈ 59.5 µM)	≤ 0.125	4 (≈ 3.72 µM)	64 (≈ 59.5 µM)	≤ 0.125	0.25 (≈ 0.232 µM)	64 (≈ 59.5 µM)	
CC[C@H]1OC(=O)[C@H](C)[C@@H](O[C@H]2C[C@@](C)(OC)[C@@H](OCCNCCNc3cc4c(cc3F)c(=O)c(C(=O)O)cn4C3CC3)[C@H](C)O2)[C@H](C)[C@@H](O[C@@H]2O[C@H](C)C[C@H](N(C)C)[C@H]2O)[C@](C)(O)C[C@@H](C)CN(C)[C@H](C)[C@@H](O)[C@]1(C)O	1 (≈ 0.926 µM)	2 (≈ 1.85 µM)	≥ 64	32 (≈ 29.6 µM)	4 (≈ 3.7 µM)	1 (≈ 0.926 µM)	1 (≈ 0.926 µM)	≤ 0.125	2 (≈ 1.85 µM)	64 (≈ 59.2 µM)	≤ 0.125		64 (≈ 59.2 µM)	
CC[C@H]1OC(=O)[C@H](C)[C@@H](O[C@H]2C[C@@](C)(OC)[C@@H](OCCNCCOCCNc3cc4c(cc3F)c(=O)c(C(=O)O)cn4C3CC3)[C@H](C)O2)[C@H](C)[C@@H](O[C@@H]2O[C@H](C)C[C@H](N(C)C)[C@H]2O)[C@](C)(O)C[C@@H](C)CN(C)[C@H](C)[C@@H](O)[C@]1(C)O	8 (≈ 7.11 µM)	8 (≈ 7.11 µM)	≥ 64	2 (≈ 1.78 µM)	8 (≈ 7.11 µM)	1 (≈ 0.889 µM)	2 (≈ 1.78 µM)	≤ 0.125	8 (≈ 7.11 µM)	64 (≈ 56.9 µM)	≤ 0.125		> 64	
CC[C@H]1OC(=O)[C@H](C)[C@@H](O[C@H]2C[C@@](C)(OC)[C@@H](OCCNCCOCCOCCNc3cc4c(=O)c(C(=O)O)cn(C5CC5)c4cc3Cl)[C@H](C)O2)[C@H](C)[C@@H](O[C@@H]2O[C@H](C)C[C@H](N(C)C)[C@H]2O)[C@](C)(O)C[C@@H](C)CN(C)[C@H](C)[C@@H](O)[C@]1(C)O	1 (≈ 0.844 µM)	4 (≈ 3.38 µM)	≥ 64	64 (≈ 54 µM)	4 (≈ 3.38 µM)	2 (≈ 1.69 µM)	2 (≈ 1.69 µM)	≤ 0.125	1 (≈ 0.844 µM)	64 (≈ 54 µM)	≤ 0.125		32 (≈ 27 µM)	
CC[C@H]1OC(=O)[C@H](C)[C@@H](O[C@H]2C[C@@](C)(OC)[C@@H](OCCCC(=O)NCCOCCNc3cc4c(=O)c(C(=O)O)cn(C5CC5)c4cc3Cl)[C@H](C)O2)[C@H](C)[C@@H](O[C@@H]2O[C@H](C)C[C@H](N(C)C)[C@H]2O)[C@](C)(O)C[C@@H](C)CN(C)[C@H](C)[C@@H](O)[C@]1(C)O	4 (≈ 3.38 µM)	2 (≈ 1.69 µM)	≥ 64	4 (≈ 3.38 µM)	4 (≈ 3.38 µM)	1 (≈ 0.845 µM)	2 (≈ 1.69 µM)	≤ 0.125	8 (≈ 6.76 µM)	64 (≈ 54.1 µM)	≤ 0.125		64 (≈ 54.1 µM)	0.25 (≈ 0.211 µM)
CC[C@H]1OC(=O)[C@H](C)C(=O)[C@H](C)[C@@H](O[C@@H]2O[C@H](C)C[C@H](N(C)C)[C@H]2O)[C@](C)(OCC=Cc2cnc3ccccc3c2)C[C@@H](C)C(=O)[C@H](C)[C@H]2NC(=O)O[C@@]21C [CETHROMYCIN]	≤ 0.125	≤ 0.125	≥ 64		1 (≈ 1.31 µM)		1 (≈ 1.31 µM)	≤ 0.125	0.25 (≈ 0.326 µM)	0.25 (≈ 0.326 µM)	≤ 0.125		> 64	
